Experimental findings from ChEMBL document CHEMBL1152813, “Synthesis of puromycin derivatives with backbone-elongated substrates and associated translation inhibitory activities” (Bioorg Med Chem, 2009) are described below.

A short description of series [1]: Solubility in water. In kind it is physicochemical. Conditions: buffer.
Another series relates to Escherichia coli. As to the kind of experiment: Inhibition of firefly luciferase mRNA translation in Escherichia coli after 1 hr relative to control. In kind it is functional. The method, boiled down: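 Reconstituted E. coli translation system translating firefly luciferase mRNA with CCPmn derivatives at 2.5–30 µM (2.5–120 µM for some), 1 h incubation. Luciferase activity (c.p.s.) read by luminescence counter; translation efficiency (%) set against a serial-dilution calibration of control luciferase translated without CCPmns; three independent experiments, standard deviations.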

With `C[C@H](CN)C(=O)N[C@H]1[C@@H](O)[C@H](n2cnc3c(N(C)C)ncnc32)O[C@@H]1COP(=O)(O)O`, the solubility result in series [1] was “Soluble”. Same read-out and setting: the entry for `C[C@H](CO)C(=O)N[C@H]1[C@@H](O)[C@H](n2cnc3c(N(C)C)ncnc32)O[C@@H]1COP(=O)(O)O` is “Soluble”; for `CC(=O)N[C@H]1[C@@H](O)[C@H](n2cnc3c(N(C)C)ncnc32)O[C@@H]1COP(=O)(O)O` it is “Soluble”. For orientation: IC50 means the concentration needed to halve the response being measured. Low values mean inhibition by little substance, high ones a need for much substance. In the case of `C[C@H](CO)C(=O)N[C@H]1[C@@H](O)[C@H](n2cnc3c(N(C)C)ncnc32)O[C@@H]1COP(=O)(O)O[C@H]1[C@@H](O)[C@H](n2ccc(N)nc2=O)O[C@@H]1COP(=O)(O)O[C@H]1[C@@H](O)[C@H](n2ccc(N)nc2=O)O[C@@H]1CO`, the solubility entry in series [1] was “Soluble”. For the same molecule, the IC50 in the series with Escherichia coli stood at 12 µM.

As to `C[C@H](CN)C(=O)N[C@H]1[C@@H](O)[C@H](n2cnc3c(N(C)C)ncnc32)O[C@@H]1COP(=O)(O)O[C@H]1[C@@H](O)[C@H](n2ccc(N)nc2=O)O[C@@H]1COP(=O)(O)O[C@H]1[C@@H](O)[C@H](n2ccc(N)nc2=O)O[C@@H]1CO`, in series [1], the solubility result was “Soluble”. The same molecule had an IC50 in the series on Escherichia coli of 33 µM.

Take `CC(=O)N[C@H]1[C@@H](O)[C@H](n2cnc3c(N(C)C)ncnc32)O[C@@H]1COP(=O)(O)O[C@H]1[C@@H](O)[C@H](n2ccc(N)nc2=O)O[C@@H]1COP(=O)(O)O[C@H]1[C@@H](O)[C@H](n2ccc(N)nc2=O)O[C@@H]1CO`: the solubility result in series [1] is “Soluble”. In the series with Escherichia coli, this molecule yielded an IC50 of 66 µM. For the molecule `COc1ccc(C[C@H](N)C(=O)N[C@H]2[C@@H](O)[C@H](n3cnc4c(N(C)C)ncnc43)O[C@@H]2COP(=O)(O)O[C@H]2[C@@H](O)[C@H](n3ccc(N)nc3=O)O[C@@H]2COP(=O)(O)O[C@H]2[C@@H](O)[C@H](n3ccc(N)nc3=O)O[C@@H]2CO)cc1`, the solubility result in series [1] was “Soluble”. In the series with Escherichia coli, this molecule came in with a concentration for half-maximal inhibition (IC50) of 5 µM.

Take `CN(C)c1ncnc2c1ncn2[C@@H]1O[C@H](CO)[C@@H](NC(=O)CCO)[C@H]1O`: in series [1], the solubility result is “Insoluble”.
